Assay results published in ChEMBL document CHEMBL6177924, “Synthesis and antifungal evaluation of new azole derivatives containing 1,2,3-triazole” (RSC Med Chem, 2025).
≈ marks a conversion by molar mass, not a printed value. Calls of active or inactive are those of the source. No cut-off for these calls is given here.

Assays:
Candida albicans [1] = assay: Antifungal activity against Candida albicans assessed as sparse distribution of fungal cells at 0.27 to 1.06 microg/ml measured after 4 to 8 hrs by inverted microscopic analysis; type: functional, organism-based; conditions: dose 0.27-1.06 µg/ml, time 4-8 hrs
In short: (§1)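 Hyphae were induced in SD+10% FBS or in Spider medium. Log-phase cells at 1×10^5 CFU/mL final, 1 mL per well in 24-well plates, 3 wells per group. Drug at 0.27, 0.53 or 1.06 µg/mL, fluconazole, or no-drug control. Incubated at 30 °C; hyphal formation observed and photographed by inverted microscope at 4 h and 8 h.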

Candida albicans [2] = assay: Induction of morphological changes in Candida albicans assessed as blurred boundary between cell wall and cell membrane at 0.53 to 1.06 microg/ml incubated for 16 to 24 hrs by transmission electron microscopic analysis; type: functional, organism-based; conditions: dose 0.53-1.06 µg/ml, time 16-24 hrs
In short: (§2)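 C. albicans at 5×10^5 CFU/mL in SDB shaken with drug (0.27, 0.53, 1.06 µg/mL), fluconazole or no drug at 30 °C, 150 r/min, for 16-24 h. Pellets washed with PBS and fixed in cold 3% paraformaldehyde/2.5% glutaraldehyde at 4 °C, then 1% OsO4. Dehydrated in acetone and embedded in Epon-812. 60-90 nm sections stained with uranyl acetate and lead citrate, imaged by TEM.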

Candida albicans [3] = assay: Antifungal activity against drug resistant Candida albicans SC5314-FR assessed as inhibition of fungal growth incubated for 24 hrs by CLSI protocol based microdilution method; type: functional
In short: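 Fluconazole-resistant strain derived from SC5314 by fluconazole exposure. Log-phase cells at 1×10^5 CFU/mL in SDB. Drug fivefold serial dilutions, 200–0.064 µg/mL final, DMSO <0.1%, triplicate wells, 200 µL. Incubated 30 °C for 24 h and read at OD630. Growth, blank and fluconazole controls included. Run three times.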

Candida albicans [4] = assay: Induction of morphological changes in Candida albicans assessed as cell enlargement at 0.53 to 1.06 microg/ml incubated for 16 to 24 hrs by transmission electron microscopic analysis; type: functional, organism-based; conditions: dose 0.53-1.06 µg/ml, time 16-24 hrs; in short: as §2
Candida albicans [5] = assay: Induction of morphological changes in Candida albicans assessed as effect on cytoplasmic structure at 0.53 to 1.06 microg/ml incubated for 16 to 24 hrs by transmission electron microscopic analysis; type: functional, organism-based; conditions: dose 0.53-1.06 µg/ml, time 16-24 hrs; in short: as §2
Candida albicans [6] = assay: Antibiofilm activity in Candida albicans SC5314 assessed as appearance of yeast form of fungal cells at 0.27 microg/ml measured after 24 hrs by inverted microscopic analysis; type: functional, organism-based; conditions: dose 0.27 µg/ml
In short: (§3)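 Log-phase C. albicans in RPMI1640+10% FBS at 1×10^5 CFU/mL allowed to adhere in 24-well plates for 90 min at 30 °C; unattached medium removed. 1 mL medium with drug (0.27, 0.53, 1.06 µg/mL) or without drug added; 24 h at 30 °C. Biofilm stained with crystal violet 30 min, washed 3× with PBS, viewed by inverted microscope.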

Candida albicans [7] = assay: Induction of morphological changes in Candida albicans assessed as effect on cytoplasmic morphology at 0.53 to 1.06 microg/ml incubated for 16 to 24 hrs by transmission electron microscopic analysis; type: functional, organism-based; conditions: dose 0.53-1.06 µg/ml, time 16-24 hrs; in short: as §2
Candida albicans [8] = assay: Antifungal activity against Candida albicans assessed as increase in pseudomycelial fungal cells at 0.27 to 1.06 microg/ml measured after 4 to 8 hrs by inverted microscopic analysis; type: functional, organism-based; conditions: dose 0.27-1.06 µg/ml, time 4-8 hrs; in short: as §1
Candida albicans [9] = assay: Induction of morphological changes in Candida albicans assessed as normal cell wall appearance at 0.53 microg/ml incubated for 16 to 24 hrs by transmission electron microscopic analysis; type: functional, organism-based; conditions: dose 0.53 µg/ml, time 16-24 hrs; in short: as §2
16HBE14o- = assay: Cytotoxicity against human 16HBE14o- cells assessed as reduction in cell viability at <=4 microg/ml incubated for 48 hrs by CCK8 assay; type: toxicity, cell-based; conditions: dose < 4 µg/ml
In short: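 16HBE cells in RPMI1640 with 10% FBS and 1% antibiotics, seeded in 96-well plates and attached for 24 h at 37 °C. Drug serially diluted 5-fold from 100 µg/mL in complete medium, with growth and blank controls. Exposure 48 h, then viability read with CCK8 reagent.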

Candida albicans [10] = assay: Antifungal activity against drug sensitive Candida albicans SC5314 assessed as inhibition of fungal growth incubated for 24 hrs by CLSI protocol based microdilution method; type: functional
In short: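 Broth microdilution of log-phase C. albicans at 1×10^5 CFU/mL in Sabouraud liquid medium (SDB). Compounds serially diluted 5-fold to final 200-0.064 µg/mL, DMSO below 0.1%. Triplicate wells, 200 µL final volume, with growth, blank and fluconazole controls. Incubated 24 h at 30 °C, OD read at 630 nm; experiment repeated three times.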

Candida albicans [11] = assay: Antibiofilm activity in Candida albicans SC5314 assessed as appearance of fungal cells in yeast shape with few mycelia measured after 24 hrs by inverted microscopic analysis; type: functional, organism-based; conditions: dose 0.27-1.06 µg/ml; in short: as §3
Candida albicans [12] = assay: Antibiofilm activity in Candida albicans SC5314 assessed as appearance of short mycelia at 0.27 microg/ml measured after 24 hrs by inverted microscopic analysis; type: functional, organism-based; conditions: dose 0.27 µg/ml; in short: as §3
Candida albicans [13] = assay: Antifungal activity against Candida albicans SC5314 assessed as inhibition of fungal growth measured after 36 hrs by time-killing curve analysis; type: functional, organism-based
In short: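 Log-phase C. albicans at 1×10^5 CFU/mL in SDB, 10 mL cultures with drug (0.27, 0.53, 1.06 µg/mL), fluconazole or no drug. Shaken at 150 r/min, 30 °C. Samples taken at 0, 4, 8, 12, 24, 36 and 48 h for absorbance at 630 nm, triplicate wells. Absorbance plotted against time.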

Cell membrane = assay: Induction of cell membrane permeability in Candida albicans assessed as increase in fluorescence intensity by multifunctional enzymatic assay; type: subcellular
Candida albicans [14] = assay: Induction of morphological changes in Candida albicans assessed as blurred spacing between cell wall and cell membrane at 0.53 microg/ml incubated for 16 to 24 hrs by transmission electron microscopic analysis; type: functional, organism-based; conditions: dose 0.53 µg/ml, time 16-24 hrs; in short: as §2
Candida albicans [15] = assay: Antifungal activity against Candida albicans SC5314 assessed as inhibition of fungal growth measured up to 48 hrs by time-killing curve analysis; type: functional, organism-based
In short: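 Log-phase cells at 1×10^5 CFU/mL in SDB, 10 mL per group. Drug at 0.27, 0.53 or 1.06 µg/mL, plus fluconazole and untreated controls. Shaken 150 r/min at 30 °C. Samples taken at 0, 4, 8, 12, 24, 36 and 48 h and read at A630, triplicate wells. Absorbance plotted against time.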

Candida albicans [16] = assay: Induction of morphological changes in Candida albicans assessed as unclear cell membrane outline at 0.53 to 1.06 microg/ml incubated for 16 to 24 hrs by transmission electron microscopic analysis; type: functional, organism-based; conditions: dose 0.53-1.06 µg/ml, time 16-24 hrs; in short: as §2
Candida albicans [17] = assay: Induction of morphological changes in Candida albicans assessed as absence of intracellular substance at 0.53 microg/ml incubated for 16 to 24 hrs by transmission electron microscopic analysis; type: functional, organism-based; conditions: dose 0.53 µg/ml, time 16-24 hrs; in short: as §2
Candida albicans [18] = assay: Antibiofilm activity in Candida albicans SC5314 assessed as decrease in number of mycelia at 0.27 microg/ml measured after 24 hrs by inverted microscopic analysis; type: functional, organism-based; conditions: dose 0.27 µg/ml; in short: as §3
Candida albicans [19] = assay: Induction of morphological changes in Candida albicans assessed as incomplete cell wall structure at 0.53 to 1.06 microg/ml incubated for 16 to 24 hrs by transmission electron microscopic analysis; type: functional, organism-based; conditions: dose 0.53-1.06 µg/ml, time 16-24 hrs; in short: as §2

## O=C(Cn1cc(COC(Cn2ccnc2)c2ccc(Cl)cc2Cl)nn1)c1ccc2ccccc2c1 (stereo unspecified)
Candida albicans [1]
  Activity: Active
Candida albicans [2]
  Activity: Active
Candida albicans [3]
  MIC50: 10.9 µg/mL (≈ 21.6 µM)
Candida albicans [4]
  Activity: Active
Candida albicans [5]
  Activity: Active
Candida albicans [6]
  Activity: Active
Candida albicans [7]
  Activity: Active
Candida albicans [8]
  Activity: Active
Candida albicans [9]
  Activity: Active
16HBE14o-
  Activity: Non-toxic
Candida albicans [10]
  MIC50: 0.53 µg/mL (≈ 1.05 µM)
Candida albicans [11]
  Activity: Dose-dependent-effect
Candida albicans [12]
  Activity: Active
Candida albicans [13]
  Activity: Dose-dependent-effect
Cell membrane
  Activity: Dose-dependent-effect; Better Than That Of Fluconazole Group
Candida albicans [14]
  Activity: Active
Candida albicans [15]
  Activity: Active
Candida albicans [16]
  Activity: Active
Candida albicans [17]
  Activity: Active
Candida albicans [18]
  Activity: Active
Candida albicans [19]
  Activity: Active
